Measurements: ChEMBL document CHEMBL1138635, “Myxopyronin B analogs as inhibitors of RNA polymerase, synthesis and biological evaluation” (Bioorg Med Chem Lett, 2004)
Converted amounts (≈) assume the structure as drawn.

How the values were obtained:
Staphylococcus aureus = experiment: Minimum inhibitory concentration against Staphylococcus aureus; format: functional
Summary of the method: (§1)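 Growth inhibition by serial dilution. MIC reported in µg/mL as the average of triplicate measurements.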

[1] = biological target: DNA-directed RNA polymerase subunit beta (Escherichia coli K-12) (UniProt P0A8V2); experiment: In vitro percent inhibition against RNA polymerase of Escherichia coli in nucleotide coupled NADPH/pyrophosphate release assay at 10 uM; format: functional
DNA-directed RNA polymerase subunit beta (Escherichia coli K-12), sequence (P0A8V2 whole entry, looked up): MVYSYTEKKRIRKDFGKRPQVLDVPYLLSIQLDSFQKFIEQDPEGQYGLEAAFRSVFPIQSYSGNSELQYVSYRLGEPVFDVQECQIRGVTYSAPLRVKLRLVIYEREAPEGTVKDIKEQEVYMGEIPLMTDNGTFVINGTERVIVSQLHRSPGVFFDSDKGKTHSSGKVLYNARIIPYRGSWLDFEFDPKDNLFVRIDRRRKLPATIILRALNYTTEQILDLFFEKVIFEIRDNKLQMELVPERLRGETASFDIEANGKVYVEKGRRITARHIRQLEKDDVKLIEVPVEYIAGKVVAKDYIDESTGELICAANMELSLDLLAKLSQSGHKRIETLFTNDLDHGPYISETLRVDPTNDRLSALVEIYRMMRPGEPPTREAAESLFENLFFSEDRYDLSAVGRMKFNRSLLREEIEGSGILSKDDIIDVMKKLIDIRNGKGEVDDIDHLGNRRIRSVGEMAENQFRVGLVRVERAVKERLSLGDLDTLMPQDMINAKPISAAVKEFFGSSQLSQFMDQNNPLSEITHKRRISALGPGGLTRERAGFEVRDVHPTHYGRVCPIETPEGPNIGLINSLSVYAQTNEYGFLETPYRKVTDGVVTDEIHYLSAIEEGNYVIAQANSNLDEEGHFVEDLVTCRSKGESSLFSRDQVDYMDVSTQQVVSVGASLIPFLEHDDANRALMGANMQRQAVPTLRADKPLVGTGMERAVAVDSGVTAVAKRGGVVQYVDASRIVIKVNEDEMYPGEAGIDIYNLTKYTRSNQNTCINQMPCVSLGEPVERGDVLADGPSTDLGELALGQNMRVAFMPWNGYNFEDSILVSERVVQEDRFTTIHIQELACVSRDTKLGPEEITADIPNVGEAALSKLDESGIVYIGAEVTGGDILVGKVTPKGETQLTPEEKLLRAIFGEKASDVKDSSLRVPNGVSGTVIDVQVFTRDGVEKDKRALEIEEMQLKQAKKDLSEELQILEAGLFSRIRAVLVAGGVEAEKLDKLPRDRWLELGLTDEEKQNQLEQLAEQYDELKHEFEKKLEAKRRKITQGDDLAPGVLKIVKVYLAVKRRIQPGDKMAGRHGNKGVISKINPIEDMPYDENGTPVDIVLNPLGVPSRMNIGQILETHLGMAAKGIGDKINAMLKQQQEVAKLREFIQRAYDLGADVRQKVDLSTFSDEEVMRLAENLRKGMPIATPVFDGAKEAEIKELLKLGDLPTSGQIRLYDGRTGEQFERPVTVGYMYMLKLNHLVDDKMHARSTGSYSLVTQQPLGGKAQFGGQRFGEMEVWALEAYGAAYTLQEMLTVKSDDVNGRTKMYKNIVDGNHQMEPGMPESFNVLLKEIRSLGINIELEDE
Summary of the method: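 E. coli RNA polymerase activity measured in a nucleotide-coupled NADPH/pyrophosphate release assay. NADPH was read by fluorescence (emission ~440 nm) rather than absorbance at 340 nm. For weaker inhibitors, percent inhibition was recorded at 10 µM instead of an IC50.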

Escherichia coli [2] = experiment: Minimum inhibitory concentration against Escherichia coli (Tol C); format: functional; summary of the method: as §1
Escherichia coli [3] = experiment: Minimum inhibitory concentration against Escherichia coli; format: functional; summary of the method: as §1
[4] = biological target: DNA-directed RNA polymerase subunit beta (Escherichia coli K-12, UniProt P0A8V2); experiment: In vitro inhibitory activity against RNA polymerase of Escherichia coli
DNA-directed RNA polymerase subunit beta, sequence (P0A8V2 whole entry): as the sequence (P0A8V2 whole entry, looked up) above
Summary of the method: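 E. coli RNAP activity measured by a nucleotide-coupled assay that links pyrophosphate release to NADPH. NADPH was read by fluorescence (emission ~440 nm) instead of absorbance at 340 nm. IC50 was determined; for weak inhibitors, percent inhibition at 10 µM was reported instead. Selected compounds were also tested by radiolabeled nucleotide incorporation into RNA.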

Row | MIC (Staphylococcus aureus) [µg/mL] | inhibition [1] [%] | MIC (Escherichia coli [2]) [µg/mL] | MIC (Escherichia coli [3]) [µg/mL] | Structure (SMILES) | IC50 [4] [nM]
1 | > 64 | < 20 | > 64 | > 64 | CCCC/C(C)=C/C=C(\C)C(=O)c1c(O)cc(C(C)Cc2cccc(NC(=O)OC)c2)oc1=O (centres undefined) | –
2 | > 64 | < 20 | > 64 | > 64 | CCCC/C(C)=C/C=C(\C)C(=O)c1c(O)cc(C(C)CC/C=C/NC(=O)OCCN2CCOCC2)oc1=O (centres undefined) | –
3 | > 64 | < 20 | > 64 | > 64 | CCCC/C(C)=C/C=C(\C)C(=O)c1c(O)cc(C(C)Cc2ccc(NC(=O)OC)cc2)oc1=O (centres undefined) | –
4 | 64 (≈ 153 µM) | 70 | 32 (≈ 76.6 µM) | > 64 | CCCC/C(C)=C/C=C/C(=O)c1c(O)cc(C(C)CC/C=C/NC(=O)OC)oc1=O (centres undefined) | –
5 | > 64 | < 20 | > 64 | > 64 | CCC(=O)c1c(O)cc(C(C)CC/C=C/NC(=O)OC)oc1=O (centres undefined) | –
6 | > 64 | < 20 | > 64 | > 64 | CCCC/C(C)=C/CNC(=O)c1c(O)cc(C(C)CC/C=C/NC(=O)OC)oc1=O (centres undefined) | –
7 | > 64 | < 20 | > 64 | > 64 | CCCC/C(C)=C/C=C(\C)C(=O)c1c(O)cc(C(C)CC/C=C/NC(=O)OCCN(C)C)oc1=O (centres undefined) | –

The remaining lines, values behind:

Row | Structure (SMILES) | MIC (Staphylococcus aureus) [µg/mL] | inhibition [1] [%] | MIC (Escherichia coli [2]) [µg/mL] | MIC (Escherichia coli [3]) [µg/mL] | IC50 [4] [nM]
8 | CCCC/C(C)=C/C=C(\C)C(=O)c1c(O)cc(C(C)CC/C=C/C(=O)OC)oc1=O (centres undefined) | > 64 | < 20 | > 64 | > 64 | –
9 | CCCC/C(C)=C/C=C(\C)C(=O)c1c(OC)cc(C(C)CC/C=C/NC(=O)OC)oc1=O (centres undefined) | > 64 | – | > 64 | > 64 | 4200
10 | CCCC/C(C)=C/C=C(\C)C(=O)c1c(O)cc(C(C)CC/C=C/NC(=O)OC)oc1=O (centres undefined) | 1 (≈ 2.32 µM) | – | 2 (≈ 4.63 µM) | > 64 | 920
11 | CCCC/C(C)=C/C=C(\C)C(=O)c1c(O)cc(C(C)CC/C=C\NC(=O)OC)oc1=O (centres undefined) | 4 (≈ 9.27 µM) | – | 4 (≈ 9.27 µM) | > 64 | 1260
12 | CCCC/C(C)=C/C=C(\C)C(=O)c1c(O)cc(C(C)CCCC=O)oc1=O (centres undefined) | > 64 | < 20 | > 64 | > 64 | –
13 | CCCC/C(C)=C\C=C(\C)C(=O)c1c(O)cc(C(C)CC/C=C/NC(=O)OC)oc1=O (centres undefined) | 16 (≈ 37.1 µM) | – | 16 (≈ 37.1 µM) | > 64 | 2500
14 | CCCC/C(C)=C/C=C(\C)C(=O)c1c(O)cc(C(C)CCCCNC(=O)OC)oc1=O (centres undefined) | 64 (≈ 148 µM) | – | 8 (≈ 18.5 µM) | > 64 | 4000
15 | CCCC/C=C/C=C(\C)C(=O)c1c(O)cc(C(C)CC/C=C/NC(=O)OC)oc1=O (centres undefined) | 16 (≈ 38.3 µM) | – | 2 (≈ 4.79 µM) | > 64 | 1040
16 | CCCC/C(C)=C/C=C(\C)C(=O)c1c(O)cc(CCC/C=C/NC(=O)OC)oc1=O [DESMETHYL MYXOPYRONIN B] | 4 (≈ 9.58 µM) | – | 1 (≈ 2.4 µM) | > 64 | 340
